According to ChEMBL document CHEMBL2146466, “Evaluation of dimerization-inhibitory activities of cyclic peptides containing a β-hairpin loop sequence of the EGF receptor” (2012):
The source made the active and inactive calls. No cut-off for these calls is given here. Where a SMILES comes first, the peptide text is derived from it.

Tests used:
[1] = target: Epidermal growth factor receptor (Homo sapiens) (UniProt P00533); test: Inhibition of human recombinant EGF receptor dimerization expressed in A431 cells at 10 uM after 10 mins by immunoblotting analysis relative to control; format: cell-based; conditions: A-431
Epidermal growth factor receptor (Homo sapiens), sequence (P00533 whole entry): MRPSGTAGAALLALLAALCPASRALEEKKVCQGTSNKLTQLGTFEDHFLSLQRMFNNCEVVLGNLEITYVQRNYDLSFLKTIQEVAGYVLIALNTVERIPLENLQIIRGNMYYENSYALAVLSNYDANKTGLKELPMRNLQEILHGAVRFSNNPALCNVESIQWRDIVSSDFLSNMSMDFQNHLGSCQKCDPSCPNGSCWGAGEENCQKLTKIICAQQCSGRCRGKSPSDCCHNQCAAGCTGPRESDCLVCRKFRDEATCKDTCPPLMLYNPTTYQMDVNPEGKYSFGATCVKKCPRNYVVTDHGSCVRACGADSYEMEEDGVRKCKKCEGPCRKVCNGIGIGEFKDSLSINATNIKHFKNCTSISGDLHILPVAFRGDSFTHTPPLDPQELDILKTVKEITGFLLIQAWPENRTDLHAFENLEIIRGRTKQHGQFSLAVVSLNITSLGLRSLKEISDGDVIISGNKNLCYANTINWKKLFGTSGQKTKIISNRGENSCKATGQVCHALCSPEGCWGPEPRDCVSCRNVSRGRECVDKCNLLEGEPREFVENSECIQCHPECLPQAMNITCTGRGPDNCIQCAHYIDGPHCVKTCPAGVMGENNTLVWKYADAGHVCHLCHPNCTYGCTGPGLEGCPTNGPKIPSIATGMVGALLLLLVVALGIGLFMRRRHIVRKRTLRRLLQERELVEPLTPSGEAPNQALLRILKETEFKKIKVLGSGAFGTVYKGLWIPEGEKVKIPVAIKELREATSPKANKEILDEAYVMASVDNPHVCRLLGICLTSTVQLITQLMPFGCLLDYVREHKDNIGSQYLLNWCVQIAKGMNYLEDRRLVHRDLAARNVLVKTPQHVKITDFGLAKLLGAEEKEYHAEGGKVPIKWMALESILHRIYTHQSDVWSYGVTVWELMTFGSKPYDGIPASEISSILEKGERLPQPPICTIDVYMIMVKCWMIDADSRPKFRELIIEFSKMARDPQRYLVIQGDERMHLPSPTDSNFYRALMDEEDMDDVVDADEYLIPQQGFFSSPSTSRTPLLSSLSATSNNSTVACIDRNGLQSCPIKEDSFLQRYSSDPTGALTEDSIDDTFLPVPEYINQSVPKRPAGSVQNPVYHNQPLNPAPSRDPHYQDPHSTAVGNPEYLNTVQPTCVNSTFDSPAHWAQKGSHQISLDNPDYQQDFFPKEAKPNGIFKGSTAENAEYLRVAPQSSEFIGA
In short: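 Confluent A431 cells were solubilized in 20 mM HEPES pH 7.4 with 1% Triton X-100, 10% glycerol, 1 mM EGTA and 1 mM PMSF, and the extract was spun at 250,000×g. Supernatant at 2 µg/µL protein was pre-treated 60 min with 10 µM peptide, then given 0.21 µM human EGF for 10 min. Cross-linking was with 1 mM BS³ for 10 min, quenched with glycine. Dimer and monomer were resolved by SDS-PAGE and anti-EGFR immunoblot, with ECL quantification. Dimer without peptide was set to 1.0; mean ± SD of at least three experiments in duplicate.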

[2] = target: Epidermal growth factor receptor (Homo sapiens) (UniProt P00533); test: Human recombinant EGF receptor dimer amount expressed in A431 cells at 10 uM after 10 mins by immunoblotting analysis relative to control; conditions: A-431

inhibition [1]	residual activity [2]	Compound
inactive		CSCC[C@@H]1NC(=O)[C@H](CCC(N)=O)NC(=O)[C@H](Cc2ccc(O)cc2)NC(=O)[C@H]([C@@H](C)O)NC(=O)[C@H]([C@@H](C)O)NC(=O)[C@@H]2CCCN2C(=O)[C@H](CC(N)=O)NC(=O)[C@H](C)NC(=O)[C@@H](N)CSSC[C@@H](C(=O)O)NC1=O (HELM PEPTIDE1{C.A.N.P.T.T.Y.Q.M.C}$PEPTIDE1,PEPTIDE1,1:R3-10:R3$$$V2.0)
Active		CSCC[C@@H]1NC(=O)[C@H](CCC(N)=O)NC(=O)[C@H](Cc2ccc(O)cc2)NC(=O)[C@H]([C@@H](C)O)NC(=O)[C@H]([C@@H](C)O)NC(=O)[C@@H]2CCCN2C(=O)[C@H](CC(N)=O)NC(=O)[C@H](Cc2ccc(O)cc2)NC(=O)[C@H](CC(C)C)NC(=O)[C@H](CCSC)NC(=O)[C@H](CC(C)C)NC(=O)[C@@H](N)CSSC[C@@H](C(=O)O)NC(=O)[C@H](CCC(=O)O)NC(=O)[C@@H]2CCCN2C(=O)[C@H](C(C)C)NC(=O)[C@H](CC(=O)O)NC1=O (HELM PEPTIDE1{C.L.M.L.Y.N.P.T.T.Y.Q.M.D.V.P.E.C}$PEPTIDE1,PEPTIDE1,1:R3-17:R3$$$V2.0)
	80%	CSCC[C@@H]1NC(=O)[C@H](CCC(N)=O)NC(=O)[C@H](Cc2ccc(O)cc2)NC(=O)[C@H]([C@@H](C)O)NC(=O)[C@H]([C@@H](C)O)NC(=O)[C@@H]2CCCN2C(=O)[C@H](CC(N)=O)NC(=O)[C@H](Cc2ccc(O)cc2)NC(=O)[C@H](CC(C)C)NC(=O)[C@@H](N)CSSC[C@@H](C(=O)O)NC1=O (HELM PEPTIDE1{C.L.Y.N.P.T.T.Y.Q.M.C}$PEPTIDE1,PEPTIDE1,1:R3-11:R3$$$V2.0)
	80%	CSCC[C@@H]1NC(=O)[C@H](CCC(N)=O)NC(=O)[C@H](Cc2ccc(O)cc2)NC(=O)[C@H]([C@@H](C)O)NC(=O)[C@H]([C@@H](C)O)NC(=O)[C@@H]2CCCN2C(=O)[C@H](CC(N)=O)NC(=O)[C@H](Cc2ccc(O)cc2)NC(=O)[C@H](CC(C)C)NC(=O)[C@@H](N)CSSC[C@@H](C(=O)O)NC(=O)[C@H](CC(=O)O)NC1=O (HELM PEPTIDE1{C.L.Y.N.P.T.T.Y.Q.M.D.C}$PEPTIDE1,PEPTIDE1,1:R3-12:R3$$$V2.0)
Active		CSCC[C@@H]1NC(=O)[C@H](CCC(N)=O)NC(=O)[C@H](Cc2ccc(O)cc2)NC(=O)[C@H]([C@@H](C)O)NC(=O)[C@H]([C@@H](C)O)NC(=O)[C@@H]2CCCN2C(=O)[C@H](CC(N)=O)NC(=O)[C@H](Cc2ccc(O)cc2)NC(=O)[C@H](CC(C)C)NC(=O)[C@H](CCSC)NC(=O)[C@@H](N)CSSC[C@@H](C(=O)O)NC(=O)[C@H](C(C)C)NC(=O)[C@H](CC(=O)O)NC1=O (HELM PEPTIDE1{C.M.L.Y.N.P.T.T.Y.Q.M.D.V.C}$PEPTIDE1,PEPTIDE1,1:R3-14:R3$$$V2.0)
Active		CSCC[C@@H]1NC(=O)[C@H](CCC(N)=O)NC(=O)[C@H](Cc2ccc(O)cc2)NC(=O)[C@H]([C@@H](C)O)NC(=O)[C@H]([C@@H](C)O)NC(=O)[C@@H]2CCCN2C(=O)[C@H](CC(N)=O)NC(=O)[C@H](Cc2ccc(O)cc2)NC(=O)[C@H](CC(C)C)NC(=O)[C@H](CCSC)NC(=O)[C@H](CC(C)C)NC(=O)[C@@H]2CCCN2C(=O)[C@@H]2CCCN2C(=O)[C@@H](N)CSSC[C@@H](C(=O)O)NC(=O)CNC(=O)[C@H](CCC(=O)O)NC(=O)[C@@H]2CCCN2C(=O)[C@H](C(C)C)NC(=O)[C@H](CC(=O)O)NC1=O (HELM PEPTIDE1{C.P.P.L.M.L.Y.N.P.T.T.Y.Q.M.D.V.P.E.G.C}$PEPTIDE1,PEPTIDE1,1:R3-20:R3$$$V2.0)
	73%	C[C@@H]1NC(=O)[C@H](CCC(N)=O)NC(=O)[C@H](Cc2ccc(O)cc2)NC(=O)[C@H]([C@@H](C)O)NC(=O)[C@H]([C@@H](C)O)NC(=O)[C@@H]2CCCN2C(=O)[C@H](CC(N)=O)NC(=O)[C@H](Cc2ccc(O)cc2)NC(=O)[C@@H](N)CSSC[C@@H](C(=O)O)NC1=O (HELM PEPTIDE1{C.Y.N.P.T.T.Y.Q.A.C}$PEPTIDE1,PEPTIDE1,1:R3-10:R3$$$V2.0)
inactive		C[C@@H](O)[C@@H]1NC(=O)[C@H]([C@@H](C)O)NC(=O)[C@@H]2CCCN2C(=O)[C@H](CC(N)=O)NC(=O)[C@H](Cc2ccc(O)cc2)NC(=O)[C@@H](N)CSSC[C@@H](C(=O)N[C@@H](CC(=O)O)C(=O)O)NC(=O)[C@H](CCC(N)=O)NC(=O)[C@H](Cc2ccc(O)cc2)NC1=O (HELM PEPTIDE1{C.Y.N.P.T.T.Y.Q.C.D}$PEPTIDE1,PEPTIDE1,1:R3-9:R3$$$V2.0)
	73%	CC(C)C[C@@H]1NC(=O)[C@H](CCC(N)=O)NC(=O)[C@H](Cc2ccc(O)cc2)NC(=O)[C@H]([C@@H](C)O)NC(=O)[C@H]([C@@H](C)O)NC(=O)[C@@H]2CCCN2C(=O)[C@H](CC(N)=O)NC(=O)[C@H](Cc2ccc(O)cc2)NC(=O)[C@@H](N)CSSC[C@@H](C(=O)O)NC1=O (HELM PEPTIDE1{C.Y.N.P.T.T.Y.Q.L.C}$PEPTIDE1,PEPTIDE1,1:R3-10:R3$$$V2.0)
inactive		CSCC[C@@H]1NC(=O)[C@H](CCC(N)=O)NC(=O)[C@H](Cc2ccc(O)cc2)NC(=O)[C@H]([C@@H](C)O)NC(=O)[C@H]([C@@H](C)O)NC(=O)[C@@H]2CCCN2C(=O)[C@H](CC(N)=O)NC(=O)[C@H](Cc2ccc(O)cc2)NC(=O)[C@@H](N)CSSC[C@@H](C(=O)N[C@H](C(=O)N[C@@H](CC(N)=O)C(=O)N2CCC[C@H]2C(=O)N[C@@H](CCC(=O)O)C(=O)O)C(C)C)NC1=O (HELM PEPTIDE1{C.Y.N.P.T.T.Y.Q.M.C.V.N.P.E}$PEPTIDE1,PEPTIDE1,1:R3-10:R3$$$V2.0)
inactive		CSCC[C@@H]1NC(=O)[C@H](CCC(N)=O)NC(=O)[C@H](Cc2ccc(O)cc2)NC(=O)[C@H]([C@@H](C)O)NC(=O)[C@H]([C@@H](C)O)NC(=O)[C@@H]2CCCN2C(=O)[C@H](CC(N)=O)NC(=O)[C@H](Cc2ccc(O)cc2)NC(=O)[C@@H](N)CSSC[C@@H](C(=O)N[C@H](C(=O)N[C@@H](CC(N)=O)C(=O)O)C(C)C)NC1=O (HELM PEPTIDE1{C.Y.N.P.T.T.Y.Q.M.C.V.N}$PEPTIDE1,PEPTIDE1,1:R3-10:R3$$$V2.0)
inactive		CSCC[C@@H]1NC(=O)[C@H](CCC(N)=O)NC(=O)[C@H](Cc2ccc(O)cc2)NC(=O)[C@H]([C@@H](C)O)NC(=O)[C@H]([C@@H](C)O)NC(=O)[C@@H]2CCCN2C(=O)[C@H](CC(N)=O)NC(=O)[C@H](Cc2ccc(O)cc2)NC(=O)[C@@H](N)CSSC[C@@H](C(=O)N[C@H](C(=O)O)C(C)C)NC1=O (HELM PEPTIDE1{C.Y.N.P.T.T.Y.Q.M.C.V}$PEPTIDE1,PEPTIDE1,1:R3-10:R3$$$V2.0)
	80%	CSCC[C@@H]1NC(=O)[C@H](CCC(N)=O)NC(=O)[C@H](Cc2ccc(O)cc2)NC(=O)[C@H]([C@@H](C)O)NC(=O)[C@H]([C@@H](C)O)NC(=O)[C@@H]2CCCN2C(=O)[C@H](CC(N)=O)NC(=O)[C@H](Cc2ccc(O)cc2)NC(=O)[C@@H](N)CSSC[C@@H](C(=O)O)NC(=O)[C@H](CC(=O)O)NC1=O (HELM PEPTIDE1{C.Y.N.P.T.T.Y.Q.M.D.C}$PEPTIDE1,PEPTIDE1,1:R3-11:R3$$$V2.0)
	73%	C[C@@H](O)[C@@H]1NC(=O)[C@H]([C@@H](C)O)NC(=O)[C@@H]2CCCN2C(=O)[C@H](CC(N)=O)NC(=O)[C@H](Cc2ccc(O)cc2)NC(=O)[C@@H](N)CSSC[C@@H](C(=O)O)NC(=O)[C@H](CCC(N)=O)NC(=O)[C@H](CCC(N)=O)NC(=O)[C@H](Cc2ccc(O)cc2)NC1=O (HELM PEPTIDE1{C.Y.N.P.T.T.Y.Q.Q.C}$PEPTIDE1,PEPTIDE1,1:R3-10:R3$$$V2.0)
	73%	C[C@@H](O)[C@@H]1NC(=O)[C@H]([C@@H](C)O)NC(=O)[C@@H]2CCCN2C(=O)[C@H](CC(N)=O)NC(=O)[C@H](Cc2ccc(O)cc2)NC(=O)[C@@H](N)CSSC[C@@H](C(=O)O)NC(=O)[C@H](CC[S+](C)[O-])NC(=O)[C@H](CCC(N)=O)NC(=O)[C@H](Cc2ccc(O)cc2)NC1=O (some centres undefined) (HELM PEPTIDE1{C.Y.N.P.T.T.Y.Q.[CS(=O)CC[C@H](N[*:1])C(=O)[*:2]].C}$PEPTIDE1,PEPTIDE1,1:R3-10:R3$$$V2.0)
	73%	CCCC[C@@H]1NC(=O)[C@H](CCC(N)=O)NC(=O)[C@H](Cc2ccc(O)cc2)NC(=O)[C@H]([C@@H](C)O)NC(=O)[C@H]([C@@H](C)O)NC(=O)[C@@H]2CCCN2C(=O)[C@H](CC(N)=O)NC(=O)[C@H](Cc2ccc(O)cc2)NC(=O)[C@@H](N)CSSC[C@@H](C(=O)O)NC1=O (HELM PEPTIDE1{C.Y.N.P.T.T.Y.Q.[Nle].C}$PEPTIDE1,PEPTIDE1,1:R3-10:R3$$$V2.0)
inactive		CC(C)C[C@H](N)C(=O)N[C@H]1CSSC[C@@H](C(=O)N[C@@H](CC(=O)O)C(=O)O)NC(=O)[C@H](CCC(N)=O)NC(=O)[C@H](Cc2ccc(O)cc2)NC(=O)[C@H]([C@@H](C)O)NC(=O)[C@H]([C@@H](C)O)NC(=O)[C@@H]2CCCN2C(=O)[C@H](CC(N)=O)NC1=O (HELM PEPTIDE1{L.C.N.P.T.T.Y.Q.C.D}$PEPTIDE1,PEPTIDE1,2:R3-9:R3$$$V2.0)
Active		CSCC[C@@H]1NC(=O)[C@H](CCC(N)=O)NC(=O)[C@H](Cc2ccc(O)cc2)NC(=O)[C@H]([C@@H](C)O)NC(=O)[C@H]([C@@H](C)O)NC(=O)[C@@H]2CCCN2C(=O)[C@H](CC(N)=O)NC(=O)[C@H](Cc2ccc(O)cc2)NC(=O)[C@@H](NC(=O)[C@H](CCSC)NC(=O)[C@@H](N)CC(C)C)CSSC[C@@H](C(=O)O)NC1=O (HELM PEPTIDE1{L.M.C.Y.N.P.T.T.Y.Q.M.C}$PEPTIDE1,PEPTIDE1,3:R3-12:R3$$$V2.0)
	64%	CSCC[C@@H]1NC(=O)[C@H](CCC(N)=O)NC(=O)[C@H](Cc2ccc(O)cc2)NC(=O)[C@H]([C@@H](C)O)NC(=O)[C@H]([C@@H](C)O)NC(=O)[C@@H]2CCCN2C(=O)[C@H](CC(N)=O)NC(=O)[C@H](Cc2ccc(O)cc2)NC(=O)[C@@H](NC(=O)[C@@H](N)CCSC)CSSC[C@@H](C(=O)O)NC1=O (HELM PEPTIDE1{M.C.Y.N.P.T.T.Y.Q.M.C}$PEPTIDE1,PEPTIDE1,2:R3-11:R3$$$V2.0)
